Bioassay records as filed in PubChem BioAssay.
Rows were chosen to be rich in hits. Some 5.9% of all compounds tested hit in one or more screens of this group.
Measles CPE = protection of cells from measles virus. Measles virus-infected cells, CPE protection, absorbance. protection (pct of control), % at 4 µM. 140,000 tested, 1.5% active; in the data active = protection mostly above about 24%, no sharp cut-off; inactive = mostly below about 26%
hDAT+cocaine = human DAT dopamine uptake with cocaine, either direction; 110,000 tested, 1.3% active; LLC-PK1 hDAT cells, [14C]-dopamine uptake with cocaine IC80; actives deviate in either direction; B-score at 10 µM; Q01959;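 active = Z score or B-score, a plate-position-corrected score, falls beyond the plate's 99.7% confidence bounds, in either direction; inactive = both scores lie inside the 99.7% bounds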;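 note: scored against the spread of the other compound wells on the same plate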
Target sequence (Q01959 whole entry, looked up): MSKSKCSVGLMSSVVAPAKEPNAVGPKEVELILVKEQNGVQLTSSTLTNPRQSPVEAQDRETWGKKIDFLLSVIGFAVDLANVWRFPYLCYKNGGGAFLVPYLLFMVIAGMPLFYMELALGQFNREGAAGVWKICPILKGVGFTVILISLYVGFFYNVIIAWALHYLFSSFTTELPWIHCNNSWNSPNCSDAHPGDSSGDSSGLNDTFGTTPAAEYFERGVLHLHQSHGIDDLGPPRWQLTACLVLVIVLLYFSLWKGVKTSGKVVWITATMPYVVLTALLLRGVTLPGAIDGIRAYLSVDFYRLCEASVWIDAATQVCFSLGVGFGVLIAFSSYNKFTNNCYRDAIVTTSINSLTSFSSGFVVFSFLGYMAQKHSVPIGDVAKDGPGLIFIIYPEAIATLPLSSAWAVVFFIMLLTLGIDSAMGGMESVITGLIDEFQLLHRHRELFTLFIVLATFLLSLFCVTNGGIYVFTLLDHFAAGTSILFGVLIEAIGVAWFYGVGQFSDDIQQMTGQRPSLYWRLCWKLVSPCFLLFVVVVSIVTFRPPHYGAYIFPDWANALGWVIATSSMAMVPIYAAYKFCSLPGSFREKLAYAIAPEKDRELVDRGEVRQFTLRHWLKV
Phagocytosis inh = blocks phagocytosis by macrophages | J774A.1 macrophage IgG-bead phagocytosis, imaging | inhibition, % at 5 µM | 110,000 tested, 0.07% active;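 active = inhibition above the mean of the plate negative controls plus 5 SD, cut at about 13% in these data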;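 note: phagocytic index as fraction of beads internalized from green versus red external bead signal; plate controls were DMSO negative control for no effect and cytochalasin-D positive control for full effect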
PTK2B oligo ant = antagonists of human Pyk2 oligomerization; Q293 cells, Pyk2 FERM NanoBiT luminescence; stronger effect = lower value; 99,000 tested, 0.83% active; z-score (the deposit names both 25 µM and 10 µM); Q14289;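 active = Z-score of -3 or lower, scaled per plate to the spread of control and sample wells; inactive = z-score above -3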;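 note: negative z-score means lost luminescence so less FERM oligomerization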
Rev-RRE block = HIV Rev-RRE protein-RNA interaction inhibition | Rev peptide-RRE RNA binding, FRET | inhibition, % at 8 µM | 97,000 tested, 0.79% active;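 active = inhibition above the screen-wide mean plus 3 SD, cut at about 35% in these data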;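 note: 0% = median DMSO wells and 100% = median Neomycin B control wells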
Target sequence (P05866 whole entry, looked up): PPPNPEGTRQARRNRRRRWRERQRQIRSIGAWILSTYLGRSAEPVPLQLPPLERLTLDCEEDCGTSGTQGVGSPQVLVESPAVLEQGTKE
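Test system: Cy5-tagged RRE RNA duplex with fluorescein-tagged Rev peptide | Read-out: % inhibition of FRET ratio versus controls | Probe or stimulus: Labelled Rev peptide | Incubation: 5 min RNA-compound premix plus 15 min binding step, 25 °C | Technique: FRET fluorescence readout | Benchmarks: DMSO low control, neomycin B high control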
Cav32 inh = human Cav3.2 channel inhibition, primary screen; O95180; Cav3.2-expressing cells, Fluo-4 calcium fluorescence FDSS; stronger effect = lower value; B-score at 10 µM; 100,000 tested, 4% active;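 active = single-dose well whose peak fluorescence ratio is a statistical outlier from its plate by either plate-standardised score or position-corrected B-score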
Starred values were filed as active, the others as inactive; · = no result shown; [ ] = dose if it differs, or a comment.

SMILES | Measles CPE | hDAT+cocaine | Phagocytosis inh | PTK2B oligo ant | Rev-RRE block | Cav32 inh
N#C/C(=C(/O)C(Cl)c1ccccc1)c1nc2ccccc2s1 (stereo not given) | 7 | 0.31 | 0 | -1.6 | 16 | -5.3*
COc1cccc(C(=O)NC2CCN(C(=O)N3c4ccccc4Sc4ccccc43)CC2)c1 | 6 | 1.7 | 1 | -1.7 | 4 | -3.9*
COc1ccccc1-c1nnc2sc(C3CCCCC3)nn12 | 9 | 1.8* | 0 | 0.33 | · | -3
CC(C)(C)CC(C)(C)NC(=S)Nc1ccc2nc(-c3ccccn3)c(-c3ccccn3)nc2c1 | 7 | 1 | 0 | -1.9 | 76* | -4.3
N#CC1=C(N)OC2=C(CC/C2=C\c2ccccc2)C1c1ccccc1 (stereo not given) | 2 | · | · | -1.4 | 136*[fluorescence artefact?] | ·
C[C@H]1CCC[C@@]2(O[C@@H](CCO)C[C@@H](O)[C@@H]2O)O1 | · | -0.22 | · | · | · | 1
Cc1cccc(OCC(=O)NC(Cc2ccccc2)C(=O)O)c1 (stereo not given) | 7 | · | 1 | · | · | ·
COc1ccc(S(=O)(=O)Nc2ccccc2OC)cc1C | 18 | -1.3 | 0 | -0.19 | 5 | -0.048
Cc1oc(-c2ccc(Cl)cc2)nc1CN1CCC(C(=O)N2CCc3ccccc3C2)CC1 | 13 | 2.6* | 0 | · | 3 | ·
CCN1CCCC1CN(Cc1cc2ccc(C)cc2[nH]c1=O)C(=S)Nc1cccc(OC)c1 (stereo not given) | 17 | · | -8 | · | · | ·
Cc1cc(/C=C2/SC(=S)N(c3cccc(C(F)(F)F)c3)C2=O)c(C)n1-c1cccnc1 | · | 0.019 | · | 0.28 | 44* | 0.021
O=C(CC1CCCCC1)OCn1nnc2ccccc2c1=O | 12 | -0.71 | 0 | 2.6 | 17 | -0.57
COc1cccc(N(CC(=O)NCCSc2ccc(Cl)cc2)S(C)(=O)=O)c1 | 9 | -0.83 | 0 | -0.36 | 12 | -5.5*
O=C(Nc1nc(-c2cccs2)cs1)c1ccc(Cl)s1 | 10 | 0.16 | · | · | · | -4.1*
COc1ccc(NC(=O)C2CCN(c3cc(C)nc(-c4ccccc4)n3)CC2)cc1 | 2 | 1.3 | · | -0.64 | 12 | -5.9*
Cc1ccc(S(=O)(=O)/N=C2/NC(=O)/C(=C/c3cccnc3)S2)cc1 | 5 | 0.7 | · | -2 | 3 | -3.2
COc1ccc(S(=O)(=O)Nc2cc(C)cc(C)n2)c2ccccc12 | 3 | 1.2 | -1 | -0.23 | 4 | -0.49
Cc1ccc(Oc2ccc(-c3nnc(-c4ccccc4)o3)cc2[N+](=O)[O-])cc1C | 7 | · | -9 | · | · | ·
Nc1nc(SCc2ccc(Cl)cc2)[nH]c(=O)c1-c1ccccc1 | 3 | 0.68 | · | -1 | 2 | -1.3
CCOC(=O)/C(C#N)=C1/C=CN(C)C(C)=N1 | 29* | -0.36 | 1 | -0.55 | 7 | -0.14
Cc1cc(C)cc(NS(=O)(=O)c2cnc(Cl)c(Cl)c2)c1 | 10 | -0.9 | -2 | 0.21 | 11 | -5.6*
Cc1ccc(-c2nnc(NC3CCCCC3)c3ccccc23)cc1S(=O)(=O)N1CCN(C)CC1 | 22 | 1.9* | 0 | -0.55 | 11 | 1
CCC(C)C(=O)Nc1ccc(OC)cc1[N+](=O)[O-] (stereo not given) | 6 | · | -9 | · | · | ·
Cc1ccc(-c2c[n+](CC(=O)Nc3cc(=O)n(C)c(=O)n3C)c3n2CCC3)cc1 | · | · | -10 | · | · | ·
CCOCCCNC(=O)CS(=O)(=O)Cc1nc(-c2cccc(OC)c2)oc1C | 17 | 0.99 | 0 | 0.29 | -6 | 0.44
SMILES | Measles CPE | hDAT+cocaine | Phagocytosis inh | PTK2B oligo ant | Rev-RRE block | Cav32 inh
Cc1cccc(-n2nc3c(c2NC(=O)c2ccco2)CSC3)c1C | 28* | 0.048 | -1 | -0.31 | -4 | -3.4
O=C(NCCC1=CCCCC1)C(=O)c1c[nH]c2ccccc12 | 18 | · | -2 | · | · | ·
NC(=O)c1c(NC(=O)Cc2cccs2)sc2c1CCC2 | 45* | -0.7 | -1 | -0.11 | 1 | -0.38
Cc1oc(C(C)(C)C)cc1C(=O)N1CCCC1C(=O)O (stereo not given) | 26* | 1 | · | -0.2 | 1 | 0.22
CCC1=C(OC(=O)N(CC)CC)N2C(=O)OC(=NCCc3c[nH]c4ccccc34)[C@]2(Cc2ccccc2)[C@H]2C1=CC[C@H]1C(=O)N(CC)C(=O)[C@H]12 | · | -1.1 | · | · | · | -0.61
O=C(CSc1nnc(COc2ccc(Cl)cc2)o1)N1c2ccccc2CCc2ccccc21 | 2 | 1.5 | 0 | -0.43 | 3 | -2.4
CN(C)c1ccc(/C=C/c2nc3ccccc3s2)cc1 | 2 | -0.22 | -1 | -0.22 | 106*[fluorescence artefact?] | -2.7
Cc1ccc(NC(=O)CCSCCC(=O)Nc2ccc(C)c(C)c2)cc1C | 22 | 0.37 | · | -0.03 | -2 | -6.8*
CCNC(=O)COc1ccc(-c2ccccc2)cc1 | 62* | -0.68 | 1 | -0.63 | 1 | 0.26
CCOC(=O)c1cnn(CCOC(=O)C(C)(C)C)c1NC(=O)C(C)(C)C | 12 | 0.071 | · | 2.1 | 6 | 0.34
CC(=Nc1cccc(O)c1)c1sc2ccccc2c1O | 6 | -0.29 | 0 | -0.27 | 48* | -1.3
Cc1cc(C)n2nc(SCC(=O)N(C(C)C)C(C)C)nc2n1 | 30 | -8.9* | 0 | 0.61 | · | ·
CCOc1ccc(C(=O)NC(=S)NC2CCCC2)cc1[N+](=O)[O-] | 8 | · | -2 | · | · | ·
O=C1c2ccccc2NC(c2cccc(Cl)c2)N1N=C1CCCCCC1 (stereo not given) | 5 | · | · | -0.37 | 11 | -3.9*
N/N=C(\c1ccccc1)C12CN3CN(CN(C3)C1)C2 | 19 | · | -6 | · | · | ·
COc1ccc(C(c2nnnn2C2CCCC2)N2CCN(c3ccccc3)CC2)cc1 (stereo not given) | 10 | 0.01 | · | -2 | -1 | -5.2*
COc1ccc(-c2nnc(SCC(=O)N3c4ccccc4Sc4ccccc43)o2)cc1 | 4 | 1.3 | · | -1 | 8 | -5.6*
CNC(=O)C(=O)NCC1OCCCN1S(=O)(=O)c1cccs1 (stereo not given) | 6 | · | 0 | · | · | ·
CCCCCC(=O)Nc1nc(C)c(-c2csc(Nc3cc(OC)ccc3OC)n2)s1 | 2 | 1.1 | 0 | · | -5 | -0.38
COc1cccc(N(CC(=O)NCCSc2ccccc2)S(C)(=O)=O)c1 | 1 | 0.62 | 2 | 0.53 | 3 | 0.28
CC(Sc1nncn1C)C(=O)Nc1ccc(Cl)cn1 (stereo not given) | · | · | -11 | · | · | ·
Cc1cccc(NS(=O)(=O)c2ccc3c(c2)Cc2cc(S(=O)(=O)Nc4cccc(C)c4C)ccc2-3)c1C | 33 | · | -2 | 0.17 | · | ·
CCOc1ccc(C(=O)NC(=S)Nc2cccc(NC(=O)c3ccco3)c2)cc1[N+](=O)[O-] | 10 | · | -11 | · | · | ·
N#Cc1sc2nc3c(c(-c4cccnc4)c2c1N)CCC3 | 4 | -1.4 | -1 | -1.4 | 1 | 0.28
CCOC(=O)c1ccc(NC(=O)CC2S/C(=N/N=C/c3c[nH]c4ccccc34)NC2=O)cc1 (stereo not given) | 28* | · | -3 | · | · | ·
CCCn1c(=O)c(C(=O)Nc2ccccc2C(=O)OCC)c(O)c2ccccc21 | 9 | 0.37 | -2 | -1.5 | · | 0.043
Cc1cc(C)cc(N2C(=O)CN(Cc3sccc3C)C2=S)c1 | 46* | · | · | -1 | · | ·
Cc1nc(C(=O)NCc2ccccc2)sc1C1(C)CC(c2ccccc2)=NO1 (stereo not given) | · | 1.7 | · | · | · | -2.7
